Experimental data taken from the M2OR odorant receptor database.

Test system: T1, A0A140T8K0
T1 sequence (whole entry): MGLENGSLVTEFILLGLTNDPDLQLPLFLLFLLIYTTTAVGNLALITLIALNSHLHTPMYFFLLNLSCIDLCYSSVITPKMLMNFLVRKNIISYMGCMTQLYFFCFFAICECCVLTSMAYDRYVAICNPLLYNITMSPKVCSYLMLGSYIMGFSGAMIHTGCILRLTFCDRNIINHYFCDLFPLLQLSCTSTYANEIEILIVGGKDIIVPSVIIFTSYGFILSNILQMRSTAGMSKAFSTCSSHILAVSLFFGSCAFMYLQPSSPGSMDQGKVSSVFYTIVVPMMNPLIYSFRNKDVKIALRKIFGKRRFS
Settings: stereoisomer not certain
Method in brief: (§1)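 Values were gathered from published papers (main text and supplementary material), with extra details requested from the original authors when needed, and checked for typos and inconsistencies. Each receptor–molecule pair is called responsive (active) if the original authors judged the measured signal statistically different from baseline, and non-responsive (inactive) otherwise. Assay methods varied by source, often transient mammalian cell-line luciferase assays. Recorded details include cell line, G-protein, co-transfected protein and tags.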

| Structure (SMILES) | odorant receptor agonist call |
| --- | --- |
| CCCCC(=O)CC | inactive |
| CCCCCCCCCS | inactive |
| O=C([O-])CCCCCCC(=O)[O-].[H+].[H+] | inactive |
| O=C1Cc2ccccc2O1 | inactive |
| CCOC(=O)C(C)C | inactive |
| CCCCCOC(=O)CCCCC | inactive |
| CC=Cc1ccc(OC)cc1 | inactive |
| CCCCCC1=C(C)CCC1=O | inactive |
| CCCCCCCCCO | inactive |
| CC(C)=CCCC(C)=CCO | inactive |
| CC(=O)OCC=C(C)C | inactive |
| CCCC(=O)C(C)=O | inactive |
| CC(=O)Oc1ccccc1 | inactive |
| CC(=O)OCc1ccccc1 | inactive |
| C=CCOC(=O)CCCCCC | inactive |
| CCc1ccc(O)cc1 | inactive |
| CCCCCCCCO | inactive |
| CCCCCCOC(C)=O | inactive |
| C=C(C)C1CCC(C)C(=O)C1 (stereo unspecified) | inactive |
| CCCCCCCCS | inactive |

| Structure (SMILES) | odorant receptor agonist call |
| --- | --- |
| CCCCC(=O)O | inactive |
| O=C1CCOc2ccccc21 | inactive |
| CCCCCCCCCC(=O)[O-].[H+] | inactive |
| CCCCCCCCC(=O)O | inactive |
| CCC(=O)O | inactive |
| CCCCCC(=O)CC | inactive |
| CCC(=O)C(=O)CC | inactive |
| CCCCCCO | inactive |
| CCCCCCCO | inactive |
| CCCCCCCC(C)=O | inactive |
| CCCCCCC(C)=O | inactive |
| CC12CCC(CC1=O)C2(C)C (stereo unspecified) | inactive |
| CC(C)=CCCC(C)CCO (stereo unspecified) | inactive |
| CCCCCC=O | inactive |
| O=C(c1ccccc1)c1ccccc1 | inactive |
| c1ccccc1 | inactive |
| CCCCC(C)=O | inactive |
| CCCCOC=O | inactive |
| CCCCCCCCCCO | inactive |

Test system: T2, A0A140T8K4
T2 sequence (whole entry): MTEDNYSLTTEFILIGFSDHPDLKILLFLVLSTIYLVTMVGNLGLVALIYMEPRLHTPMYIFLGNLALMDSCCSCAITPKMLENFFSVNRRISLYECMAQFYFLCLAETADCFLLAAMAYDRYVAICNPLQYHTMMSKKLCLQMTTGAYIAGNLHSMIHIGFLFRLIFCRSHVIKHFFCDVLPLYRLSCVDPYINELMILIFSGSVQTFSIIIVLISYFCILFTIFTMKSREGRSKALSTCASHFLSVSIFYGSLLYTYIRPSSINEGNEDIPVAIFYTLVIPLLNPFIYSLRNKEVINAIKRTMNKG
Settings: stereoisomer not certain
Method in brief: as §1

| Structure (SMILES) | odorant receptor agonist call |
| --- | --- |
| CCCCC(=O)CC | inactive |
| CCCCCCCCCS | inactive |
| O=C1Cc2ccccc2O1 | inactive |
| CCOC(=O)C(C)C | inactive |
| CCCCCOC(=O)CCCCC | inactive |
| CCCCCC1=C(C)CCC1=O | inactive |
| CCCCCCCCCO | inactive |
| CC(C)=CCCC(C)=CCO | inactive |
| CC(=O)OCC=C(C)C | inactive |
| CCCC(=O)C(C)=O | inactive |
| CC(=O)Oc1ccccc1 | inactive |
| CC(=O)OCc1ccccc1 | inactive |
| C=CCOC(=O)CCCCCC | inactive |
| CCCCCCCCO | inactive |
| CCCCCCOC(C)=O | inactive |
| C=C(C)C1CCC(C)C(=O)C1 (stereo unspecified) | active |
| CCCCCCCCS | inactive |
| CCCCC(=O)O | inactive |

| Structure (SMILES) | odorant receptor agonist call |
| --- | --- |
| O=C1CCOc2ccccc21 | inactive |
| CCCCCCCCCC(=O)[O-].[H+] | inactive |
| CCCCCCCCC(=O)O | inactive |
| CCC(=O)O | inactive |
| CCCCCC(=O)CC | inactive |
| CCC(=O)C(=O)CC | inactive |
| CCCCCCO | inactive |
| CCCCCCCO | inactive |
| CCCCCCCC(C)=O | inactive |
| CCCCCCC(C)=O | inactive |
| CC12CCC(CC1=O)C2(C)C (stereo unspecified) | inactive |
| CC(C)=CCCC(C)CCO (stereo unspecified) | inactive |
| CCCCCC=O | inactive |
| O=C(c1ccccc1)c1ccccc1 | inactive |
| c1ccccc1 | inactive |
| CCCCC(C)=O | inactive |
| CCCCOC=O | inactive |
| CCCCCCCCCCO | inactive |

Test system: T3, A0A1L1SVG7
T3 sequence (whole entry): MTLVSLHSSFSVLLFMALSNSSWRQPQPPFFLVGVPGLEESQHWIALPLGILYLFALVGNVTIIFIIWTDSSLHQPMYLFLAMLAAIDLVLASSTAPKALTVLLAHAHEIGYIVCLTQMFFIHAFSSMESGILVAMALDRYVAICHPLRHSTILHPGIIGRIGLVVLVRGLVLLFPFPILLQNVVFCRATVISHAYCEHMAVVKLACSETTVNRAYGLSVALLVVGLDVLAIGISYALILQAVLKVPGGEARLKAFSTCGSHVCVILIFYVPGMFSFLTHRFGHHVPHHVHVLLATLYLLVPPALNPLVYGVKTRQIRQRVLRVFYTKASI
Settings: stereoisomer not certain
Method in brief: as §1

| Structure (SMILES) | odorant receptor agonist call |
| --- | --- |
| CCCCC(=O)CC | inactive |
| CCCCCCCCCS | inactive |
| O=C1Cc2ccccc2O1 | inactive |
| CCOC(=O)C(C)C | inactive |
| CCCCCOC(=O)CCCCC | inactive |
| CCCCCC1=C(C)CCC1=O | inactive |
| CCCCCCCCCO | inactive |
| CC(C)=CCCC(C)=CCO | inactive |
| CC(=O)OCC=C(C)C | inactive |
| CCCC(=O)C(C)=O | inactive |
| CC(=O)Oc1ccccc1 | inactive |
| CC(=O)OCc1ccccc1 | inactive |
| C=CCOC(=O)CCCCCC | inactive |
| CCCCCCCCO | inactive |
| CCCCCCOC(C)=O | inactive |
| C=C(C)C1CCC(C)C(=O)C1 (stereo unspecified) | inactive |
| CCCCCCCCS | inactive |
| CCCCC(=O)O | inactive |

| Structure (SMILES) | odorant receptor agonist call |
| --- | --- |
| O=C1CCOc2ccccc21 | inactive |
| CCCCCCCCCC(=O)[O-].[H+] | active |
| CCCCCCCCC(=O)O | active |
| CCC(=O)O | inactive |
| CCCCCC(=O)CC | inactive |
| CCC(=O)C(=O)CC | inactive |
| CCCCCCO | inactive |
| CCCCCCCO | inactive |
| CCCCCCCC(C)=O | inactive |
| CCCCCCC(C)=O | inactive |
| CC12CCC(CC1=O)C2(C)C (stereo unspecified) | inactive |
| CC(C)=CCCC(C)CCO (stereo unspecified) | inactive |
| CCCCCC=O | inactive |
| O=C(c1ccccc1)c1ccccc1 | inactive |
| c1ccccc1 | inactive |
| CCCCC(C)=O | inactive |
| CCCCOC=O | inactive |
| CCCCCCCCCCO | inactive |
